Results reported in ChEMBL document CHEMBL2086236, “Discovery of pyrrolo[3,2-c]quinoline-4-one derivatives as novel hedgehog signaling inhibitors” (Bioorg Med Chem, 2012).

Assays:
Sonic hedgehog protein = Sonic hedgehog protein (Mus musculus, UniProt Q62226); assay: Inhibition of recombinant mouse Shh expressed in […] assessed as inhibition of Gli1 expression after 48 hrs by luciferase reporter gene assay; assay type: cell-based, NIH/3T3
Procedure, shortened: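 NIH3T3 cells stably carrying a Gli-luciferase reporter (kept in DMEM/10% FBS, 500 µg/mL G418) were seeded on collagen-coated plates overnight. Compounds (final 0.03–1000 nM, n = 4 wells) were added with recombinant mouse Shh-N at final 1 µg/mL in 5.8% FBS, then incubated 48 h. Controls were 0.1% DMSO ± Shh-N (n = 10). Read-out was luciferase luminescence; IC50 is the mean of four measurements.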

[1] = Clearance in mouse hepatic microsomes by LC-MS/MS analysis; assay type: ADME, Microsome; conditions: liver microsomes, read-out: CLH
Procedure, shortened: (§1)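 Liver microsomes (0.2 mg protein/mL) were incubated with 1 µmol/L test compound in 50 mmol/L potassium phosphate, pH 7.4. The reaction was started with an NADPH-generating system (MgCl₂, glucose-6-phosphate, β-NADP+, G6P dehydrogenase) added at 20% of the reaction volume. Clearance was reported in µL/min/mg.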

[2] = Clearance in human hepatic microsomes by LC-MS/MS analysis; assay type: ADME, Microsome; conditions: liver microsomes, read-out: CLH; procedure, shortened: as §1
[3] = target: Voltage-gated inwardly rectifying potassium channel KCNH2 (Homo sapiens, UniProt Q12809); assay: inhibition of human ERG
Mus musculus [4] = assay: Toxicity against Ptch+/- p53-/- double-mutant mouse medulloblastoma allograft model assessed as body weight loss at 6.25 mg/kg, po bid for 2 weeks; assay type: organism-based; parameters: dose 6.25 mg/kg, route oral; conditions: in vivo, 336 h
Procedure, shortened: (§2)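 Nude mice carrying subcutaneous Ptch+/- p53-/- medulloblastoma allografts (passaged in vivo) were dosed orally twice daily for 2 weeks, suspended in 0.5% methylcellulose, vs vehicle, once tumors reached an average of 150–250 mm³. Tumors were measured by caliper, with V = (a × b²)/2. T/C% = mean treated (Vend−Vstart)/control (Vend−Vstart) × 100. Body weight was followed. Points are mean SD of duplicates; 1-tailed Dunnett's test vs controls.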

[5] = Binding affinity to human Smo expressed in 293T cells after 1 hr by fluorescence analysis; assay type: cell-based
Procedure, shortened: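 293T cells were transiently transfected overnight with HA-tagged human Smo, then plated at 6×10⁴ cells/well. Compounds (final 0.03–1000 nM) were incubated 1 h with 2 nM BODIPY-cyclopamine, n = 3 wells per concentration. Media or excess unlabelled cyclopamine set the 0%/100% inhibition controls (n = 5). Cell fluorescence was read by flow cytometry after Versene detachment.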

Mus musculus [6] = assay: In vivo inhibition of Shh signalling in mouse xenografted with PAN-04 cells assessed as Gli1 expression at 25 mg/kg, po bid measured after 24 hrs post first dose relative to control; values are per cent of control; conditions: PAN-04, po
[7] = Antitumor activity against Ptch+/- p53-/- double-mutant mouse medulloblastoma allograft model assessed as tumor growth rate at 6.25 mg/kg, po bid for 2 weeks measured up to 21 days relative to control; assay type: functional, Medulloblastoma cell; procedure, shortened: as §2

Chain of Sonic hedgehog protein (Q62226 25-198 limits assumed): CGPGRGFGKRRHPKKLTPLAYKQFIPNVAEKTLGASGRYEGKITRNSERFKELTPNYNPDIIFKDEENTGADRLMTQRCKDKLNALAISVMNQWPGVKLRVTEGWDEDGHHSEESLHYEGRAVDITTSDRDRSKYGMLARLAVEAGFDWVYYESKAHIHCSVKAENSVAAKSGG
Chain of Voltage-gated inwardly rectifying potassium channel KCNH2 (Q12809 whole entry): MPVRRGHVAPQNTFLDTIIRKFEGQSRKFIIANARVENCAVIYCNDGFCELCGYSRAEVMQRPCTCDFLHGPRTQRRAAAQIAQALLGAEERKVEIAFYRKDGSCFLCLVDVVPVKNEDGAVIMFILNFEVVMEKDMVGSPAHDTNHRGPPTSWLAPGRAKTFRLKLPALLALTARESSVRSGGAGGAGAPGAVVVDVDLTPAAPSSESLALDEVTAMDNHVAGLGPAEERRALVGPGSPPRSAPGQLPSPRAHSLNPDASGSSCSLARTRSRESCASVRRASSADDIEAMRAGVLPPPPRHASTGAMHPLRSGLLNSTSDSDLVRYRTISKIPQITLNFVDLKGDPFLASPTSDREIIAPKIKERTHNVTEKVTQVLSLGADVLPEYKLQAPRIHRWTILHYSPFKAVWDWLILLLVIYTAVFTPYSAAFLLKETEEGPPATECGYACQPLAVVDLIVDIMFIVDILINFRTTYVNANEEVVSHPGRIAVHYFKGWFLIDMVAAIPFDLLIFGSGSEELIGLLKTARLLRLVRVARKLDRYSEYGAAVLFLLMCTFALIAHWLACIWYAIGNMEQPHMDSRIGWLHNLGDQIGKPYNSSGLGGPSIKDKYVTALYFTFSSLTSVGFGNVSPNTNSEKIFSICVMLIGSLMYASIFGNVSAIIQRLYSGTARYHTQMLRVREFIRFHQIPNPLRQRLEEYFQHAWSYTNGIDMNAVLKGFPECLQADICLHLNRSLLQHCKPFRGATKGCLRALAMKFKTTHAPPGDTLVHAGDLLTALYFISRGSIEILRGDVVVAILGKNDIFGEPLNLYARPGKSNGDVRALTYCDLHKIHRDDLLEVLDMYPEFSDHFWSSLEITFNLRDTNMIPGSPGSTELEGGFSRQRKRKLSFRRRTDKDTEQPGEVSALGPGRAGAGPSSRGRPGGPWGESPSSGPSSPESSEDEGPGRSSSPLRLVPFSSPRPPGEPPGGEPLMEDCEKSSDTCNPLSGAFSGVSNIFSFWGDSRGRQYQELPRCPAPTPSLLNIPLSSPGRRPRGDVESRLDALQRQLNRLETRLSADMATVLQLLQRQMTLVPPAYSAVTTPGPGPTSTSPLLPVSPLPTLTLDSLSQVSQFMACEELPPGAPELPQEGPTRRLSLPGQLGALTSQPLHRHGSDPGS

Row | Compound | IC50 (Sonic hedgehog protein) | microsomal CLint [1] | microsomal CLint [2] | IC50 [5] | inhibition (INH) [3] | Activity (Mus musculus [4]) | level, % of control at 25 mg/kg (Mus musculus [6]) | Activity [7]
1 | COc1c(C(=O)NCCN2CCOCC2)n(C)c2c1c(=O)n(CC(=O)c1ccccc1)c1ccccc21 | 22 nM | 237 µL/min/mg | 73 µL/min/mg | – | – | – | – | –
2 | COc1c(C(=O)NC2CCN(CCO)CC2)n(C)c2c1c(=O)n(CCc1ccccc1)c1ccccc21 | 150 nM | 48 µL/min/mg | 72 µL/min/mg | – | – | – | – | –
3 | COc1c(C(=O)NCCN2CCCC2)n(C)c2c1c(=O)n(CC(=O)c1ccccc1)c1ccccc21 | 2.9 nM | 95 µL/min/mg | 14 µL/min/mg | – | – | – | – | –
4 | COc1c(C(=O)NC2CCNCC2)n(C)c2c1c(=O)n(CC(=O)c1ccccc1)c1ccccc21 | 21 nM | 10 µL/min/mg | 2 µL/min/mg | – | – | – | – | –
5 | CCOc1c(C(=O)NCCN2CCCC2)n(C)c2c1c(=O)n(CC(=O)c1ccccc1)c1ccccc21 | 7 nM | 155 µL/min/mg | 26 µL/min/mg | – | – | – | – | –
6 | COc1c(C(=O)NCCN2CCCC2)oc2c1c(=O)n(CC(=O)c1ccccc1)c1ccccc21 | > 1000 nM | – | – | – | – | – | – | –
7 | COc1c(C(=O)NC2CCN(C(=O)CO)CC2)n(C)c2c1c(=O)n(CC(=O)c1ccccc1)c1ccccc21 | 4.6 nM | 11 µL/min/mg | < 1 µL/min/mg | 41 nM | Not Active | Non-toxic | 5% | 3%

More lines, main results first:

Row | IC50 (Sonic hedgehog protein) | microsomal CLint [1] | microsomal CLint [2] | IC50 [5] | Compound | inhibition (INH) [3] | Activity (Mus musculus [4]) | level, % of control at 25 mg/kg (Mus musculus [6]) | Activity [7]
8 | 5.1 nM | – | – | – | COc1c(C(=O)NCCN2CCCC2)sc2c1c(=O)n(CC(=O)c1ccccc1)c1ccccc21 | – | – | – | –
9 | 6.6 nM | 9 µL/min/mg | 6 µL/min/mg | – | COc1c(C(=O)NC2CCN(CCO)CC2)n(C)c2c1c(=O)n(CC(=O)c1ccccc1)c1ccccc21 | Active | – | – | –
10 | 9.6 nM | 192 µL/min/mg | 30 µL/min/mg | – | COc1c(C(=O)NCCN2CCCCC2)n(C)c2c1c(=O)n(CC(=O)c1ccccc1)c1ccccc21 | – | – | – | –
11 | > 100 nM | < 1 µL/min/mg | 3 µL/min/mg | – | CCC(=O)Cn1c(=O)c2c(OC)c(C(=O)NC3CCN(CCO)CC3)n(C)c2c2ccccc21 | – | – | – | –
